# H9c2 TAG inh: inhibitors of triacylglycerol accumulation, primary screen, cell-based, uHTS, fluorescence, H9c2; H9c2 cells, Nile Red lipid (TAG) fluorescence; cells loaded with 200 µM oleic acid; inhibition, % at 12.5 µM; 230,000 tested, 0.66% active; AID 651582, 2012;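 active = pattern-corrected inhibition of lipid staining of at least 50% with the nuclear-stain viability signal not falling by more than 50%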;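 also: 0% = DMSO wells and 100% = triacsin C control wells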
# Tn7 DDE FP: inhibitors of Tn7 peptide binding to fibrin DD(E), primary screen, biochemical, fluorescence polarization, human fibrin, Tn7 probe; inhibition, % at 8.3 µM; FP displacement of FITC-Tn7 peptide from fibrin DD(E); 0% = median of compound wells per plate; AID 720508, 2013; Fibrinogen beta chain (Homo sapiens), P02675; 370,000 tested, 0.13% active;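 active = inhibition above the mean of compounds falling within the control limits plus 3 SD of them, cut at about 14% in these data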;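 also: 0% = plate median of compound wells and 100% = 10 µM Aha-Tn7 peptide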
# Target sequence (P02675 whole entry, looked up): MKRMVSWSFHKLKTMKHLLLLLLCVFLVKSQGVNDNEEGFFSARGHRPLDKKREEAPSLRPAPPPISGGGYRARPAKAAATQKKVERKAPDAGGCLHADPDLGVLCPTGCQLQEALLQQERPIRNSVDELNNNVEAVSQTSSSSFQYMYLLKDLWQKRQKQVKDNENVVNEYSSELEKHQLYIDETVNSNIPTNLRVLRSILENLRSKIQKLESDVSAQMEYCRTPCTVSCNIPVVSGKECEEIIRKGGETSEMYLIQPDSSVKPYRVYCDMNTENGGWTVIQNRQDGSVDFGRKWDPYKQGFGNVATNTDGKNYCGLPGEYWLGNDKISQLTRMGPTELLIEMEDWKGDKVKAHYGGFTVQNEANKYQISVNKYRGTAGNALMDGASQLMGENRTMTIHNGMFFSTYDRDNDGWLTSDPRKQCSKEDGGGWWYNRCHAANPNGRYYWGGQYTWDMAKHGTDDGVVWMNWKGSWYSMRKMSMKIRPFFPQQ
#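 Also added: labelled Tn7 tracer, 0.1 µM; Assay system: human fibrin DD(E) protein; Amount: 2 µM fibrin DD(E); Schedule: 10 min compound pre-incubation, 3 h probe incubation at room temperature; Repeats: one replicate per compound; Read-out basis: percent inhibition; Measured by: fluorescence polarization of the labelled Tn7 tracer.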
# H9c2 protect: cardioprotection against H2O2-induced cell death, primary screen, uHTS, H9c2 cells, ATPLite luminescence. 360,000 tested, 0.63% active. protection from H2O2 cell death, % at 20 µM. H9c2 cardiomyocytes, H2O2 injury protection, 2 h;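 active = compounds giving at least 50% protection of heart cells from peroxide-induced death in the single-dose screen, raw or plate-pattern-corrected value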;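 also: 0% = DMSO wells with peroxide and 100% = DMSO wells without peroxide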
# MT1-MMP act inh: blockers of MT1-MMP proenzyme processing, primary screen, HT1080 RFP-PRO-GFP cells, GFP/RFP fluorescence; Matrix metalloproteinase-14 (Homo sapiens), P50281; GFP/RFP ratio fluorescence, overnight; percent of plate control window, DMSO zero; GFP/RFP ratio change, % at 20 µM; 360,000 tested, 0.061% active; AID 651647, 2012;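 active = GFP/RFP ratio change of at least 30% with cell ATP level not reduced by more than half and red fluorescence within 50% of control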
#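 Assay system: HT1080 RFP-PRO-GFP cells. Benchmarks: DMSO vehicle wells and RFP-L50D-GFP reporter cell wells. Times: overnight cell settling, then overnight compound exposure, 37 °C, 5% CO2. Compound: 20 µM single dose, 1% DMSO. Read-out basis: GFP/RFP fluorescence ratio.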
# DAGLB inh: DAGLB lipase inhibitors, primary screen, biochemical, fluorescence, HTS | Diacylglycerol lipase-beta (Homo sapiens), Q8NCG7 | HEK293T DAGLB membrane lysate, EnzChek fluorogenic substrate | inhibition, % at 5.17 µM | 340,000 tested, 0.059% active; in the data active = inhibition above about 34%;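 also: 0% = enzyme with vehicle and 100% = wells lacking enzyme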
# Tn6 DDE FP: inhibitors of Tn6 peptide binding to fibrin DD(E), primary screen, biochemical, fluorescence polarization, human fibrin, Tn6 probe; Fibrin DD(E) TRITC-Tn6 fluorescence polarization displacement; inhibition, % at 8.3 µM; 370,000 tested, 0.21% active; AID 720509, 2013;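 active = inhibition above a per-campaign cutoff: mean of compounds within control limits plus 3 SD, cut at about 15% in these data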;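 also: 0% = median of all compound wells on the plate and 100% = blocking peptide control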
# Active calls of the source: *; / = no result shown. The list is not random: actives were taken first. Their share in the collection is about 1.4%.
SMILES,H9c2 TAG inh,Tn7 DDE FP,H9c2 protect,MT1-MMP act inh,DAGLB inh,Tn6 DDE FP
COc1ccc2c(c1)CCCN2C(=O)C1CCCN(S(=O)(=O)c2cc(OC)ccc2OC)C1 (centres undefined),/,12,/,/,/,6
COc1ccc(NC(=O)N(CCCN(C)C)Cc2cc3cc(OC)ccc3[nH]c2=O)cc1,/,-2,51*,-1,2,-7
O=C(CSc1ccccc1)N/N=C/c1ccccc1O,-2,-6,51*,3,0,13
O=C1CSc2ccc(C(=O)N3CCCC(C(=O)N4CCOCC4)C3)cc2N1 (centres undefined),/,1,/,/,/,-1
CCC(=O)NC(c1ccc(Cl)cc1Cl)c1ccc2cccnc2c1O (centres undefined),55*,2,45,1,14,8
COc1ccc(OCC(O)Cn2c(Br)nc3c2c(=O)[nH]c(=O)n3C)cc1 (centres undefined),/,4,54*,4,-2,-9
Oc1ccc(/C=N/N=C/c2ccc(O)c(O)c2)cc1O,26,5,52*,-12,1,1
O=C(O)c1nn(CC(=O)N2CCCCCC2)c(=O)c2ccccc12,8,0,49,0,-2,13
Cc1cc(C)nc(N2CCC(C(=O)N(C)CCc3ccccn3)CC2)n1,/,-10,/,/,/,-1
CCN(CC)c1ccc2cc(C=O)c(=O)oc2c1,7,-63,-4,-32,-70,4
O=C(N/N=C/c1ccccc1O)C1SCCCS1,28,2,70*,-1,-1,4
Cc1nn(-c2ccc(F)cc2)c2nc(N)c(C#N)c(-c3ccc(O)c(O)c3)c12,/,1,77*,-14,6,-9
CN1Cc2c(N3CCOCC3)nc3sc(C(=O)c4ccc(Br)cc4)c(N)c3c2CC1(C)C,68*,-7,-3,-5,/,-4
Cc1nnc(SCC(=O)NC2(C#N)CCCCC2)n1N,13,4,0,0,1,-4
COC(=O)[C@]12C[C@H](CC(=O)NCc3cccc4ccccc34)C(=O)N(Cc3cccc4ccccc34)C1=C[C@H](C1CCCC1)O[C@@H]2C,/,5,/,/,/,-9
COc1cc(/C=N/NC(=O)c2cc(-c3c(C)nn(-c4ccccc4)c3C)n[nH]2)ccc1O,/,-1,51*,25,-5,-6
COc1ccccc1/C=N/NC(=O)CSc1cc(C)nc2ccccc12,-9,-6,-10,-6,0,-2
O=C(NNC(=O)c1ncc(Cl)c(Cl)c1Cl)c1ccc(F)cc1,0,-7,78*,-7,-1,-5
O=C(OCC#CCSc1nnc(-c2ccc3ccccc3c2)o1)c1cccs1,/,1,/,/,/,-1
O=C(CSc1nc2ccccc2o1)NCc1n[nH]c(=O)c2ccccc12,1,2,57*,3,3,0
COCCCn1c(C)nc2c(c1=O)c1nc3ccccc3nc1n2CCc1ccccc1,33,/,58*,-2,-4,/
CCCn1nc(C(=O)OCC(=O)Nc2ccc(C(N)=O)cc2)c2ccccc2c1=O,8,-3,3,3,2,-7
Cc1ccc(-c2nn3c(C)nnc3s2)cc1NC(=O)CSc1ccc(Cl)cc1,/,-5,9,6,-1,-5
C=CCOC(=O)N1CCN(C(=O)c2ccc3c(c2)nc(C)n3C2CCCC2)CC1,/,2,/,/,/,-8
O=C(COc1ccccc1)NCC(=O)N/N=C/c1ccc(Br)cc1,14,3,-4,-2,3,3
COc1ccccc1-n1c(SCC(=O)NCc2ccc3c(c2)OCO3)nc2cc([N+](=O)[O-])ccc21,/,2,107*,-3,11,-3
Cc1cc2cccc(C)c2nc1SCC(=O)NNC(=O)c1ccco1,-1,-5,-3,1,-1,5
Cc1ccc(NC(=O)c2cc(=O)c3ccccc3o2)cc1S(=O)(=O)N1CCOCC1,21,1,60*,-4,-1,-5
O=C(COC(=O)CCc1nc2ccccc2c(=O)[nH]1)NCc1ccc(F)cc1,2,-1,50*,0,2,8

# Bioassay records from PubChem.
